The values that follow come from ChEMBL document CHEMBL2010776, “Synthesis and structure elucidation of novel fused 1,2,4-triazine derivatives as potent inhibitors targeting CYP1A1 activity” (Bioorg Med Chem, 2012).

SMILES strings stand for the structures. Bounds are passed on as bounds.

One data set addresses T1, CYP1A1 (Rattus norvegicus, UniProt P00185).
T1 sequence (P00185 whole entry): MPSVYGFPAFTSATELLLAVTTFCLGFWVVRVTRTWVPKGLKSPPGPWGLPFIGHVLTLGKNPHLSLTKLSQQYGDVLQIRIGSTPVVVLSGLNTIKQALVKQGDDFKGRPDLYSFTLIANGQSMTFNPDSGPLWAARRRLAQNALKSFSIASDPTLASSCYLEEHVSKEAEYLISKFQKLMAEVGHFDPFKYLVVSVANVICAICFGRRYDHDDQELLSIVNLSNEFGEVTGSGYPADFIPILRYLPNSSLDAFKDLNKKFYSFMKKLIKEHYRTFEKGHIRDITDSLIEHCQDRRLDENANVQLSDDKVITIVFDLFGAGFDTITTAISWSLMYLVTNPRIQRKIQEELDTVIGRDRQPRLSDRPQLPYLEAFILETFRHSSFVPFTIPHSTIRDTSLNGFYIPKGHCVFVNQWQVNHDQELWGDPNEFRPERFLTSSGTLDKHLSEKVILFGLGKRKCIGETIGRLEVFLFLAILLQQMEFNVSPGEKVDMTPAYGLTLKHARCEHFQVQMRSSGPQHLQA
In words: Inhibition of CYP1A1 activity in rat liver microsomes using benzo[alpha]pyrene as substrate at 100 nmol after 10 mins by fluorescence analysis. Also noted: species or system Microsome. The following applies: probe benzo[alpha]pyrene. Put shortly:
(§1)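 AHH assay, 1 mL mix: 50 mM Tris–HCl pH 7.4, […], 100 nmol test compound, 0.1 mL microsomal protein (10 mg/mL) from PAH-induced rat liver (105,000 g pellet, resuspended in 0.1 M K phosphate pH 7.4). Started with 100 nmol benzo[a]pyrene, 37 °C 10 min, acetone stop; 3-OH-BaP hexane-extracted, fluorescence ex 396/em 522 nm; percent change in activity.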
For orientation: Liver microsomes are vesicles of endoplasmic reticulum, rich in cytochrome P450 enzymes.

For another data set, the target named is T2, Cytochrome P450 1A1 (Rattus norvegicus, UniProt P00185).
T2 sequence (P00185 whole entry): T1 sequence (P00185 whole entry)
In words: Inhibition of CYP1A1 activity in rat liver microsomes using benzo[alpha]pyrene as substrate after 10 mins by fluorescence analysis. Set-up: species or system Microsome. An outline of the steps: as §1

For data set [1], the system named is Mus musculus. The data set is described as follows: Acute toxicity in mouse assessed as tolerability up to 350 mg/kg, po. Format: organism-based. Set-up: dose 350 mg/kg, route oral. The following applies: in vivo.
Data set [2] has as its system Mus musculus. In words: Acute toxicity in mouse assessed as tolerability up to 150 mg/kg, ip. The class given is organism-based. Also noted: dose 150 mg/kg, route intraperitoneal. The following applies: in vivo. An outline of the steps:
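Mice in groups of six; compound suspended in corn oil and given intraperitoneally at 1, 5, 10, 50 or 150 mg/kg; vehicle-only control group. Body weight recorded before dosing and on days 7 and 14 (termination).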

A short description of data set [3]: Toxicity in po dosed mouse. The class given is organism-based. The following applies: in vivo.

Turning to `CC(=O)N1N=C2N(N=C(Cc3ccccc3)C(=O)N2N(C(C)=O)C(C)=O)C1c1ccccc1` (stereo unspecified), the inhibition – broadly, the relative decrease from the control value, in per cent – at 10 min against CYP1A1 was 20.6%. Also, on Cytochrome P450 1A1, the IC50 (in general, the concentration that inhibits the measured activity by half) amounted to 24.2 nM.

The molecule `COc1ccc(CC2=NN3C(=NN(C(C)=O)C3(C)c3ccccc3)N(NC(C)=O)C2=O)cc1` (stereo unspecified) returned an inhibition at 10 min against CYP1A1 of 59.8%. In addition, on Cytochrome P450 1A1, it took 8.36 nM to reach half-maximal inhibition (IC50).

As to `CC(=O)NN1C(=O)C(Cc2ccccc2)=NN2C1=NN(C(C)=O)C2(C)c1ccccc1` (stereo unspecified), at CYP1A1, the inhibition at 10 min was 37.9%. Further, the IC50 on Cytochrome P450 1A1 was determined as 13.2 nM.

At CYP1A1, `COc1ccc(CC2=NN3C(=NN(C(C)=O)C3(C)c3ccc(C)cc3)N(N(C(C)=O)C(C)=O)C2=O)cc1` (stereo unspecified) showed an inhibition at 10 min of 48.2%. The midpoint of inhibition against Cytochrome P450 1A1, the IC50, lay at 10.4 nM.

On CYP1A1, `COc1ccc(CC2=NN3C(=NN(C(C)=O)C3c3ccccc3)N(N(C(C)=O)C(C)=O)C2=O)cc1` (stereo unspecified) came in with an inhibition at 10 min of 57.6%. In addition, the IC50 on Cytochrome P450 1A1 came out at 86.7 nM.

As to `CC(=O)N1C(=O)C2(c3ccccc31)N(C(C)=O)N=C1N(N(C(C)=O)C(C)=O)C(=O)C(Cc3ccccc3)=NN12` (stereo unspecified), on CYP1A1, the inhibition at 10 min was found to be 64.6%. Also, inhibition at Cytochrome P450 1A1 was half-maximal at 7.74 nM (IC50).

`COc1ccc(Cc2nnc(N/N=C3\C(=O)Nc4ccccc43)n(N)c2=O)cc1` came in with an inhibition at 10 min against CYP1A1 of 90.5%. The concentration for half-maximal inhibition (IC50) on Cytochrome P450 1A1 was 5.53 nM. Moreover, the Activity result in the data set with Mus musculus [1] and in the data set with Mus musculus [2] was “Non-toxic” throughout. Also, the LD50 (usually the dose expected to kill half of the subjects tested) in data set [3] is more than 350 mg/kg.

In the case of `Nn1c(N/N=C2\C(=O)Nc3ccccc32)nnc(Cc2ccccc2)c1=O`, the inhibition at 10 min against CYP1A1 is 92.2%. Moreover, on Cytochrome P450 1A1, the half-maximal inhibitory concentration (IC50) is 5.42 nM. The Activity result with Mus musculus [1] and in the data set with Mus musculus [2] was “Non-toxic” throughout. This molecule also had a median lethal dose (LD50) in data set [3] of more than 350 mg/kg.

Molecule `COc1ccc(C2N(C(C)=O)N=C3N2N=C(Cc2ccccc2)C(=O)N3N(C(C)=O)C(C)=O)cc1` (stereo unspecified) showed an inhibition at 10 min against CYP1A1 of 51.5%. For the same molecule, the half-maximal inhibitory concentration (IC50) against Cytochrome P450 1A1 was found to be 9.71 nM.

At CYP1A1, `CC(=O)NN1C(=O)C(Cc2ccccc2)=NN2C1=NN(C(C)=O)C2(C)c1ccc(Cl)cc1` (racemic) showed an inhibition at 10 min of 87.9%. For the same molecule, on Cytochrome P450 1A1, the IC50 is 5.69 nM. Besides, the Activity result in the data set with Mus musculus [1] and in the data set on Mus musculus [2] was “Non-toxic” in each case. Besides, the LD50 in data set [3] was more than 350 mg/kg.

Turning to `CC(=O)NN1C(=O)C(Cc2ccccc2)=NN2C1=NN(C(C)=O)C2(C)c1ccc(C)cc1` (stereo unspecified), on CYP1A1, the inhibition at 10 min was 75.6%. Further, half-maximal inhibition against Cytochrome P450 1A1 (IC50) required 6.62 nM.

On to `COc1ccc(CC2=NN3C(=NN(C(C)=O)C34C(=O)N(C(C)=O)c3ccccc34)N(N(C(C)=O)C(C)=O)C2=O)cc1` (stereo unspecified), for which, at CYP1A1, the inhibition at 10 min was 81.5%. For the same molecule, on Cytochrome P450 1A1, the concentration for half-maximal inhibition (IC50) was 61.4 nM. The Activity result with Mus musculus [1] and in the data set on Mus musculus [2] was “Non-toxic” in each case. This molecule also returned a median lethal dose (LD50) in data set [3] of more than 350 mg/kg.
